Compound activity: PubChem, several laboratories
An excerpt weighted towards active compounds, which were near 1.6% of everything screened.
T cell HTS: modulates CD8 T cell binding to vesicles; 2C CD8+ T cell-vesicle binding, flow cytometry; hits give low values; response (vesicle binding), % at 7 µM; hit rate 0.068% among 330,000;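 active = response, share of CD8 T cells binding vesicles, and their 90th percentile fluorescence all below set limits, cut at about 80% in these data, passing the limit was not always enough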;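 note: values below 100% mean blocked vesicle binding to the CD8+ T cells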
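Test system: purified 2C TCR transgenic mouse naive CD8+ T cells. Probe or stimulus: QL9-peptide-loaded Drosophila micro-vesicles bearing Ld, ICAM-1 and B7-1. Incubation: binding step 1.5 h, 37 °C, antibody labelling 20 min, ice. Measured by: flow cytometry of vesicle-bound cells.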
HDAC3 inh: inhibitors of human histone deacetylase 3. hit rate 0.15% among 320,000. recombinant HDAC3, fluorogenic peptide/trypsin coupled, fluorescence. O15379. AID 2718. inhibition, % at 8.3 µM; in the data active = inhibition above about 26%, passing the limit was not always enough
Arrestin-AP2 inh: inhibitors of human beta-arrestin and AP2 interaction. FITC-arrestin peptide / GST-AP2 beads, flow cytometry; AP2 beta2 appendage carries R879A mutation. inhibition, % at 10 µM. AID 504490. hit rate 0.31% among 340,000;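 active = inhibition above a set limit, near 3 SD of compounds lacking own fluorescence, cut at about 54% in these data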;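 note: plate controls were DMSO wells for no effect and 5 µM unlabelled arrestin peptide for full effect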
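system = GST-tagged AP2 beta2-adaptin appendage (R879A) on 4 µm glutathione beads | reagent = FITC-labelled arrestin peptide probe, 50 nM final | schedule = compound with beads 12 min RT, then probe 1 h RT | signal = HyperCyt-sampled flow cytometry, FL1 channel, ex 488/em 535 nm | read-out = percent response from loss of bead-bound FITC fluorescence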
DSG3 Ab inh: blocks pemphigus antibody binding to human desmoglein-3; P32926; DSG3-coupled beads, scFv-anti-DSG3-GFP binding, flow cytometry; hits give low values; binding (percent of control), % at 10 µM; hit rate 0.48% among 310,000; AID 588358;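 active = binding more than 3 SD below its plate's average and above zero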;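 note: hits lower antibody fragment binding to DSG3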
LANA-H2A inh: blocks KSHV LANA binding to histone H2A/H2B. Q9QR71. cell-free LANA-H2A/H2B peptide, fluorescence polarization. inhibition, % (no concentration beside the values). hit rate 0.6% among 320,000; in the data active = inhibition mostly above about 10%, no sharp cut-off; inactive = mostly below about 6.7%
GASC-1 inh: human JMJD2C demethylase inhibition. GST-JMJD2C(1-420) H3K9me3 demethylation, DELFIA europium. inhibition, % at 2.35 µM. hit rate 0.069% among 330,000. AID 2099;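 active = more than half of a compound's replicate wells show inhibition beyond 50%, single wells judged on their own value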;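 note: signal counts dimethyl H3K9 product captured on neutravidin plate; 0% = median of DMSO wells and 100% = 0.3 times that DMSO median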
Target sequence (Q9H3R0 1-420 limits assumed): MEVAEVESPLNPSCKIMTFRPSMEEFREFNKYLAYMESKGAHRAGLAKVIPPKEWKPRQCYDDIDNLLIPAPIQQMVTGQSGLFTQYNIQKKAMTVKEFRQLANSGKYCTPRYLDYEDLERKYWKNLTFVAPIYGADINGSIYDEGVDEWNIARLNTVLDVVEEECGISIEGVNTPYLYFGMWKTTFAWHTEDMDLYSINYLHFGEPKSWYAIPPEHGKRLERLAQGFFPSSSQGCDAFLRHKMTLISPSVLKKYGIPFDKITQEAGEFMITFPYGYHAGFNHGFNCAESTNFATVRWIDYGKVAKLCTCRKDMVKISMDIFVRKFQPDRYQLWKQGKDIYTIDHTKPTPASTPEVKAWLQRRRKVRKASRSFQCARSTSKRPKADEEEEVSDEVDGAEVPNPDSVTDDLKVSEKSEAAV
Numbers without * were called inactive; i = inactive; u = inconclusive; x = no result shown; + = active, no number.

SMILES	T cell HTS	HDAC3 inh	Arrestin-AP2 inh	DSG3 Ab inh	LANA-H2A inh	GASC-1 inh
COc1cc(OC)cc(C(=O)Nc2cccc(C(C)=O)c2)c1	213	4	3	101	2	12
O=C(Oc1oc(-c2ccco2)nc1C=Nc1ccccc1)c1ccco1	228	90*	-13	x	-5	2
COc1ccc(CCc2ccc3cc(OC)ccc3n2)cc1	x	x	54	90	x	x
CC(C)N1CC(C(=O)Nc2ccc(Br)c(Cl)c2)CC1=O (stereo not drawn)	220	3	1	97	0	69*
CCOc1ccc(N2CC(C(=O)Nc3ccc(N4CCOCC4)cc3)CC2=O)cc1 (stereo not drawn)	433	0	0	-10*	7	6
OCC(CBr)(CBr)CBr	i	6	-5	102	1	15
O=C(CN(CC1CCCO1)C(=O)CCC(=O)Nc1nccs1)NCC1CCCO1 (stereo not drawn)	226	-2	0	x	-4	-23
COC(=O)Nc1ccc(OC)c(OC)c1	306	5	7	97	-12	-4
Cc1ccc(N2CC(C(=O)OCc3nnc(-c4ccccc4)o3)CC2=O)cc1 (stereo not drawn)	672	2	-13	98	-8	10
Cc1c(C(=O)NCCN2CCOC2=O)oc2c(F)cccc12	266	-5	-3	106	2	-16
CC[C@@H]1C=C(C(=O)O)[C@H](c2ccc(Cl)cc2)N1S(=O)(=O)c1ccc(C)cc1	259	x	-3	95	x	x
Cc1ccc(N2C(=O)[C@@H]3C(C(=O)CN4C(=O)c5ccccc5C4=O)=NN[C@@H]3C2=O)c(C)c1	273	-2	-3	106	24*	-12
Cc1c(C(=O)Nc2ccc(F)cc2)cn2c(nc3ccccc32)c1C#N	241	-1	-4	102	97*	13
CN(C(=O)c1cccc(NC(=O)Cc2cccc(NC(=O)C3CCN(C(=O)C4CCCCC4)CC3)c2)c1)C1CCC1	x	x	12	105	x	x
O=C(CSc1cccc[n+]1[O-])Nc1ccccc1C(F)(F)F	438	-5	2	96	-3	-1
Cc1ccc(-c2cc(-c3ccccc3)nc(NN)n2)cc1	307	6	-12	93	0	1
CCN(C[C@H]1N[C@@](Cc2ccccc2)(C(=O)OC)[C@H]2C(=O)N(Cc3ccccc3)C(=O)[C@@H]12)S(=O)(=O)c1ccccc1	636	-8	-10	102	-1	61*
C[C@H](CO)N1C[C@H](C)[C@@H](CN(C)Cc2ccncc2)Oc2c(NC(=O)Cc3ccccc3)cccc2C1=O	309	7	6	103	-2	33
CC(=O)c1ccc(NC(=O)C2CC(c3ccc(F)cc3)=NO2)cc1 (stereo not drawn)	x	5	-11	101	1	6
COc1ccc2ccccc2c1/C=N/NC(=O)c1sc(N)c(C#N)c1C	232	-2	-2	91	+	6
O=C(/C=C/c1ccc([N+](=O)[O-])cc1)OCC(=O)N1CCCC1	402	3	15	77*	10	11
c1ccc(-c2ccn3nnnc3n2)cc1	105	0	6	73	-5	-16
COc1ccc([N+](=O)[O-])cc1NC1CCN(C(=O)c2cccs2)CC1	241	5	3	u	-2	5
CCN(CC)/C(Sc1ccccc1)=C(\C(Cl)=C(Cl)Cl)[N+](=O)[O-]	208	5	6	86	70*	4
CN1CCN(S(=O)(=O)c2cccc(C#N)c2)C(c2ccccc2)C1 (stereo not drawn)	x	x	-10	96	x	x
CS(=O)(=O)c1ccc(C(=O)N(Cc2ccccc2)c2ccccc2)cc1	159	0	-3	147	2	7
CCOc1ccccc1NCc1cc(=O)oc2cc(C)c(O)cc12	240	2	15	86*	1	2
Cc1cc2oc(=O)cc(CNc3ccccc3F)c2cc1O	426	-1	-7	100	6	5
C=CCn1c(O)c(C2=c3ccccc3=NC2=O)s/c1=N/c1nccs1	395	4	1	81*	-2	-2
